Here are results for 5 compounds from ChEMBL document CHEMBL1148762, “Lysosome and HER3 (ErbB3) selective anticancer agent kahalalide F: semisynthetic modifications and antifungal lead-exploration studies” (J Med Chem, 2007).

Test [1] deals with Mycobacterium intracellulare. The test can be described thus: Antimicrobial activity against Mycobacterium intracellular ATCC 23068. It counts as functional, organism-based.
The test system of another test is Aspergillus fumigatus. The experiment in a line: Antimicrobial activity against Aspergillus fumigatus ATCC 90906. The test is classed as functional, organism-based.
The subject of a further test is Cryptococcus neoformans. The experiment in a line: Antimicrobial activity against Cryptococcus neoformans ATCC 90113. The test is classed as functional, organism-based.
For another test, the system named is Candida albicans. The experiment in a line: Antimicrobial activity against Candida albicans ATCC 90028. It counts as functional, organism-based.
For another test, the system named is RPMI-8226. The test can be described thus: Cytotoxicity against human RPMI8226 cells. It counts as functional. The method in brief: (§1)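 NCI Developmental Therapeutics Program cell panel. GI50 is the concentration that reduces growth of treated cells to half that of untreated controls. TGI is the concentration that completely halts growth.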
A further test relates to COLO 205. The experiment in a line: Cytotoxicity against human COLO205 cells. The test is classed as functional. The method in brief: as §1
For a further test, the system named is UACC-257. The test can be described thus: Cytotoxicity against human UACC257 cells. It counts as functional. The procedure, abridged:
as §1

For a further test, the system named is DU-145. The experiment in a line: Cytotoxicity against human DU145 cells. It counts as functional. The method in brief:
as §1

The subject of a further test is Hs-578T. The experiment in a line: Cytotoxicity against human HS578T cells. It counts as functional. The method in brief:
as §1

The next test relates to HCC 2998. The experiment in a line: Cytotoxicity against human HCC2998 cells. The test is classed as functional. The method in brief: as §1
For another test, the system named is HCT-15. The experiment in a line: Cytotoxicity against human HCT15 cells. The test is classed as functional. The method in brief:
as §1

In a further test the test system is HT-29. The experiment in a line: Cytotoxicity against human HT29 cells. The test is classed as functional. The method in brief: as §1
The next test concerns SK-OV-3. The experiment in a line: Cytotoxicity against human SK-OV3 cells. The test is classed as functional. The method in brief: as §1
A further test deals with PC-3. The experiment in a line: Cytotoxicity against human PC3 cells. The test is classed as functional. The procedure, abridged: as §1
A further test concerns NCI-H322M. The test can be described thus: Cytotoxicity against human NCI-H322M cells. The test is classed as functional. The procedure, abridged:
as §1

A further test relates to KM12. The experiment in a line: Cytotoxicity against human KM12 cells. It counts as functional. The method in brief:
as §1

A further test relates to ACHN. The experiment in a line: Cytotoxicity against human ACHN cells. The test is classed as functional. The procedure, abridged: as §1
The next test has as its system SNB-75. The test can be described thus: Cytotoxicity against human SNB75 cells. It counts as functional. The method in brief:
as §1

For a further test, the system named is A549. The test can be described thus: Cytotoxicity against human A549 cells. It counts as functional. The method in brief: as §1
The subject of test [2] is Mycobacterium tuberculosis. The experiment in a line: Antibacterial activity against Mycobacterium tuberculosis H37Rv at 16 ug/mL by micro plate alamar blue assay. The test is classed as functional. The procedure, abridged:
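M. tuberculosis H37Rv ATCC 27294 grown in BACTEC 12B medium; microplate Alamar blue assay (MABA). Primary screen at a single concentration of 16 µg/mL, read as percent inhibition.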

Converted amounts (≈) assume the structure as drawn. Where only a bound is given, the exact number is not on record here.

Turning to `O=C(O)c1cn(C2CC2)c2cc(N3CCNCC3)c(F)cc2c1=O` [CIPROFLOXACIN], in test [1], the IC50 is 420 nM, the minimum bactericidal concentration (MBC) was more than 1 µM and the lowest concentration to inhibit growth (MIC) was 1 µM (≈ 0.331 µg/mL).
In the case of `C/C=C1\NC(=O)[C@H](Cc2ccccc2)NC(=O)[C@@H](C(C)C)NC(=O)[C@@H]([C@@H](C)CC)NC(=O)[C@H](NC(=O)[C@H](NC(=O)[C@H](CCCN(Cc2ccc(F)cc2)Cc2ccc(F)cc2)NC(=O)[C@H]2CCCN2C(=O)[C@H](NC(=O)[C@@H](NC(=O)[C@@H](NC(=O)[C@H](NC(=O)CCCC(C)C)C(C)C)[C@@H](C)O)C(C)C)C(C)C)[C@@H](C)CC)[C@@H](C)OC(=O)[C@H](C(C)C)NC1=O`, the concentration for half-maximal inhibition (IC50) (in the test with Aspergillus fumigatus; in the test on Cryptococcus neoformans; with Candida albicans; in [1]) was more than 11800 nM throughout.
As to `CC(=O)O[C@H]1C(=O)[C@@]2(C)[C@H]([C@H](OC(=O)c3ccccc3)[C@]3(O)C[C@H](OC(=O)[C@H](O)[C@@H](NC(=O)c4ccccc4)c4ccccc4)C(C)=C1C3(C)C)[C@]1(OC(C)=O)CO[C@@H]1C[C@@H]2O` [PACLITAXEL], the GI50 was 2 nM with RPMI-8226; 3 nM with COLO 205; 40 nM with UACC-257; 5 nM in the test with DU-145; 3 nM with Hs-578T; 3 nM in the test on HCC 2998. The 50% growth inhibitory concentration (GI50) in the test with HCT-15 is 158 nM; with HT-29, 2 nM; with SK-OV-3, 8 nM; in the test on PC-3, 4 nM; in the test with NCI-H322M, 13 nM; in the test with KM12 it was 4 nM. The results for the GI50 in the test on ACHN, with SNB-75 and with A549 were 398 nM, 4 nM and 4 nM, respectively. The TGI in the test on RPMI-8226 is 5010 nM; in the test on COLO 205, 316 nM; in the test on UACC-257, 25100 nM; in the test with DU-145, 794 nM; with Hs-578T it was 100 nM; with HCC 2998, 126 nM. Moreover, the concentration for total growth inhibition (TGI) turned out to be 15800 nM in the test with HCT-15; 251 nM with HT-29; 15800 nM in the test with SK-OV-3; 10000 nM in the test with PC-3; 6310 nM in the test with NCI-H322M; 15800 nM in the test on KM12. Further, the TGI in the test on ACHN stood at 12600 nM; with SNB-75 it was 126 nM; in the test on A549, 25100 nM.
Regarding `C/C=C(\NC(=O)[C@H](Cc1ccccc1)NC(=O)[C@H](NC(=O)[C@H](NC(=O)[C@H](NC(=O)[C@H](NC(=O)[C@H](CCCN)NC(=O)[C@H]1CCCN1C(=O)[C@H](NC(=O)[C@@H](NC(=O)[C@@H](NC(=O)[C@H](NC(=O)CCCC(C)C)C(C)C)[C@@H](C)O)C(C)C)C(C)C)[C@@H](C)CC)[C@@H](C)O)[C@@H](C)CC)C(C)C)C(=O)N[C@H](C(=O)O)C(C)C` [KAHALALIDE G], at 16 µg/mL the inhibition in test [2] was 29%. Also, the IC50 (with Aspergillus fumigatus; with Cryptococcus neoformans; with Candida albicans; in test [1]) was more than 13400 nM throughout.
On to `C/C=C1\NC(=O)[C@H](Cc2ccccc2)NC(=O)[C@@H](C(C)C)NC(=O)[C@@H]([C@@H](C)CC)NC(=O)[C@H](NC(=O)[C@H](NC(=O)[C@H](CCCNCc2ccncc2)NC(=O)[C@H]2CCCN2C(=O)[C@H](NC(=O)[C@@H](NC(=O)[C@@H](NC(=O)[C@H](NC(=O)CCCC(C)C)C(C)C)[C@@H](C)O)C(C)C)C(C)C)[C@@H](C)CC)[C@@H](C)OC(=O)[C@H](C(C)C)NC1=O`, for which the half-inhibitory concentration (IC50) is 4260 nM with Aspergillus fumigatus, 2120 nM in the test on Cryptococcus neoformans, 4190 nM in the test with Candida albicans and more than 20000 nM in [1].
